NPY1 pot ag – human NPY-Y1 potentiation or agonism, primary screen | P25929 | NPY-Y1 expressing cells, potentiator/agonist activation | activation, % at 3.6 µM | hit rate 0.37% among 220,000 | AID 1304; in the data active = activation above about 33%, passing the limit was not always enough;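 note: cells stimulated with NPY at EC10 then isoproterenol at EC100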
S1P4 agonist – agonists of human S1P4 receptor; O95977; S1P4-expressing cell line, agonist reporter assay; activation, % at 4.98 µM; hit rate 0.35% among 220,000; in the data active = activation above about 11%
NPY2 pot ag – potentiates or activates human NPY-Y2 receptor. activation, % at 3.6 µM. P49146. cells expressing NPY-Y2, potentiator/agonist read-out. hit rate 0.45% among 220,000; in the data active = activation above about 27%;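 note: cells stimulated with NPY near EC25 plus isoproterenol at EC100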
Target sequence (P49146 whole entry, looked up): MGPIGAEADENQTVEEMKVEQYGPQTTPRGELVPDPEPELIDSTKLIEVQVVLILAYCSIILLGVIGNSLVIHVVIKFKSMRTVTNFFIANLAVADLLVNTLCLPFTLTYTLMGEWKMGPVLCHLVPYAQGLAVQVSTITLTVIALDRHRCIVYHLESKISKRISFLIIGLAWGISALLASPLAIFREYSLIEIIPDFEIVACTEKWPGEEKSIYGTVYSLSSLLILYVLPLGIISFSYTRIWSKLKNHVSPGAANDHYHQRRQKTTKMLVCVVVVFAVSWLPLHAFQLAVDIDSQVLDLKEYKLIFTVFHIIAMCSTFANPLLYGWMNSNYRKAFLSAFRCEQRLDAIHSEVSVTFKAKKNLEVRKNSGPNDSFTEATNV
NPY-Y2 antag – NPY-Y2 (human) receptor antagonism; P49146; inhibition, % at 2.7 µM; hit rate 0.99% among 140,000; NPY-Y2 expressing cells, antagonist mode; in the data active = inhibition above about 17%
S1P4 antag – antagonists of human S1P4 receptor. O95977. S1P4-expressing cells, antagonist mode, reporter read-out. inhibition, % at 4.98 µM. hit rate 0.26% among 220,000; in the data active = inhibition above about 29%
NPY-Y1 antag – antagonists of human neuropeptide Y receptor Y1 | P25929 | HEK293-CNG Y1 cells, membrane potential fluorescence; NPY at EC95, then isoproterenol | inhibition, % at 3.6 µM | hit rate 1% among 200,000 | AID 1040;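 active = inhibition above the campaign mean inhibition of all tested compounds plus 3 SD, cut at about 20% in these data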
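material = HEK293 cells with Y1 receptor plus CNG channel | also added = NPY 25 nM then isoproterenol 1 µM plus Ro 20-1724 25 µM | schedule = dye 3 h, compound 60 min room temperature, stimulation 45 min | measured by = membrane potential fluorescence | benchmarks = high control isoproterenol alone, low control NPY with isoproterenol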
Numbers stand for hits; n = inactive; x = no result given; ! = not confirmed by another sample. Most compounds without a hit are left out; they make up all but 2.4% or so of the library.

SMILES	NPY1 pot ag	S1P4 agonist	NPY2 pot ag	NPY-Y2 antag	S1P4 antag	NPY-Y1 antag
CC(=O)Nc1ccc(Sc2ncccc2C(=O)Nc2ccc(OC(F)(F)F)cc2)cn1	n	n	n	n	n	n
Cc1n[nH]c(=S)n1/N=C/c1ccccc1OCc1ccc(Cl)cc1	n	n	n	87.5	n	28.0
C/C(=C\C(=O)c1ccc(Cl)cc1Cl)N(C)C	n	n	n	x	n	n
Cc1ccccc1Cn1cc(NC(=O)c2cc(C3CC3)on2)cn1	n	n	n	x	n	x
COc1ccc(-n2cc(CNCCCN3CCCC3=O)c(-c3ccccc3Cl)n2)cc1	n	n	n	x	n	20
Cc1c(N2C(=O)/C(=C\c3ccc(N(C)C)cc3)N(C)C2=S)c(=O)n(-c2ccccc2)n1C	n	n	n	n	n	n
CC1CCC(C(C)C)C(OCC(O)CNC(C)(C)C)C1 (configuration not stated)	106	n	99	x	n	n
CCOc1ccc(NC(=O)CCC(=O)NNC(=O)COc2ccccc2C)cc1	n	n	n	x	n	n
CC(C)NCC(O)COc1ccc2c(c1)CCC2 (configuration not stated)	104.6	n	96.0	n	n	n
CC1Cc2cc(/C(O)=C3/C(=O)C(=O)N(CCCn4ccnc4)C3c3ccco3)ccc2O1 (configuration not stated)	n	n	n	n	n	n
CCOC(=O)C(=CNNc1cccc(Cl)c1)C(=O)OCC	61.5	n	53.7	x	n	x
Cc1ccc(NC(=O)c2noc3c2CCCCC3)cc1	n	n	n	n	n	n
CC(=O)N1CCN(c2ccc([N+](=O)[O-])c(-n3nc(C)cc3C)c2)CC1	n	n	n	n	n	n
COc1ccc(OCCn2c(C)c(/C=N/n3cnnc3)c3ccccc32)cc1	n	n	n	n	n	n
CCC(c1nnnn1Cc1ccco1)N1CCN(c2cc(Cl)ccc2C)CC1 (configuration not stated)	n	n	n	27.6	n	27.3
CC(C)[C@H](NC(=O)c1ccccc1)C(=O)OCC(=O)NCCC1=CCCCC1	n	n	n	n	n	n
O=C(NCc1nc2ccccc2[nH]1)c1cc2ccccc2oc1=O	n	n	n	n	n	n
COc1ccc(C2=Nn3c(nnc3C3CCCCC3)SC2)cc1OC	n	n	n	57.8	n	26.6
CN(C)/C=C(/C(=O)c1ccc(Cl)cc1)n1cncn1	n	n	n	x	n	n
CCc1ccc2c(CN3CCc4ccccc43)cc(=O)oc2c1	n	n	n	22.5	n	21.9
Nc1nonc1C(=O)NCCNCc1cc(Br)ccc1OCc1ccccc1F	n	n	n	43.1	n	44.2
COc1cc(/C=c2\sc3n(c2=O)CCCN=3)ccc1O	n	n	n	n	n	n
Cn1c(=O)c2c(nc(CN3CCN(c4cccc(Cl)c4)CC3)n2CCc2ccccc2)n(C)c1=O	n	n	n	17	n	n
C=CCOc1ccc(C2=NO[C@@H]3[C@@H]4C[C@@H]([C@H]5C(=O)N(C)C(=O)[C@@H]45)[C@H]23)cc1	n	n	n	x	n	x
CCn1c(SCC(=O)N/N=C/c2c[nH]c3ccccc23)nnc1-c1ccc(C(C)(C)C)cc1	48.5	n	44.1	n	n	n
SMILES	NPY1 pot ag	S1P4 agonist	NPY2 pot ag	NPY-Y2 antag	S1P4 antag	NPY-Y1 antag
COc1ccccc1Oc1cc(C#N)c(C#N)cc1-n1nnc2ccccc21	n	n	n	18.8	n	46.4
c1ccc(CN2CCC(Nc3nc(-c4cccs4)nc4ccccc34)CC2)cc1	n	n	n	x	n	21.1
COc1ccc(NC(=O)c2cccnc2SC)cc1OC	n	n	n	x	n	n
O=C(C1CCN(CC2CC=CCC2)CC1)N(CCc1ccccc1)Cc1ccccc1 (configuration not stated)	n	n	n	18.1	n	23.5
CC1CC(=O)NN=C1c1ccc(NCCO)c([N+](=O)[O-])c1 (configuration not stated)	n	n	n	77.6	n	77.8
CN(C)CCNC(=O)Cc1c(C(=O)O)n(C)c2ccccc12	n	n	n	n	n	n
O=C(CSc1nnc(-c2ccccc2)n1-c1ccccc1)c1cccs1	49.1	n	31.1	n	n	n
CCN(CC)C(=O)CSc1nc2c(sc(=S)n2-c2ccccc2)c(=O)[nH]1	n	n	n	x	n	n
NS(=O)(=O)c1cccc(NC(=O)c2cncc(Br)c2)c1	n	n	n	x	n	x
